Reference: ChEMBL document CHEMBL1135300, “The mechanism of the irreversible inhibition of estrone sulfatase (ES) through the consideration of a range of methane- and amino-sulfonate-based compounds” (Bioorg Med Chem Lett, 2002)

Experiments:
Steryl-sulfatase = target: T1, Steryl-sulfatase (Homo sapiens, UniProt P08842); test: In vitro inhibition of estrone sulfatase.
T1 sequence (P08842 whole entry): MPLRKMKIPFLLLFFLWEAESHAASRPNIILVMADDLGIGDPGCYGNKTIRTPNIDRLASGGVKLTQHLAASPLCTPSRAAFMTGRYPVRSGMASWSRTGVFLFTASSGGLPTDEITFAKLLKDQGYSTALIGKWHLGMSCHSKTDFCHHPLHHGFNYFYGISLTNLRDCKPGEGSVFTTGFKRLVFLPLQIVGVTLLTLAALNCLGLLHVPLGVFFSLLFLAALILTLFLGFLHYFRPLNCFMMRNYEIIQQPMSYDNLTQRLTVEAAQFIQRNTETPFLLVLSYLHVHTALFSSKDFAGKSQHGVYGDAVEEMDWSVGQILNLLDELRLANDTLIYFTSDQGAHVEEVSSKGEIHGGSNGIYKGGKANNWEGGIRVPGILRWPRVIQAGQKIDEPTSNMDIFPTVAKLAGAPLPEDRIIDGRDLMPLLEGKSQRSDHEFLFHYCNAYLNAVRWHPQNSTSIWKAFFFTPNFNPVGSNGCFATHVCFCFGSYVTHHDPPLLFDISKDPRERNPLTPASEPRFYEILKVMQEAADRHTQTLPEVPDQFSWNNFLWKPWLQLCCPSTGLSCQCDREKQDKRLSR
Procedure, shortened: (§1)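 ³H-estrone sulfate (750,000 dpm per tube) with inhibitors from ethanol stock, ethanol evaporated under nitrogen. Placental microsomes in 0.05 M Tris–HCl, pH 7.2, were prewarmed 5 min at 37 °C, then added; 1 mL total, incubated 20 min at 37 °C. Toluene quench, extraction, and scintillation counting of product. Triplicates; no-inhibitor controls; boiled-microsome blanks.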

[1] = target: T2, Steryl-sulfatase (Homo sapiens) (UniProt P08842); test: In vitro inhibition of estrone sulfatase at 1 mM.; procedure, shortened: as §1
T2 sequence (whole entry): T1 sequence (P08842 whole entry)

[2] = target: T2, Steryl-sulfatase (Homo sapiens); test: In vitro inhibition of estrone sulfatase at 10 mM.; procedure, shortened: as §1

| SMILES | IC50 (Steryl-sulfatase) | inhibition [1] | inhibition [2] |
| --- | --- | --- | --- |
| NS(=O)(=O)Oc1ccccc1 [PHENYLSULFAMATE] | > 10000 uM l-1 | 29.7% | – |
| NS(=O)(=O)Oc1cccc(F)c1 | 2089 uM l-1 | 79.6% | – |
| N#Cc1ccc(OS(N)(=O)=O)cc1 | 300 uM l-1 | 74.4% | – |
| NS(=O)(=O)Oc1cccc([N+](=O)[O-])c1 | 120 uM l-1 | 90.4% | – |
| NS(=O)(=O)Oc1ccc(F)cc1 | 537 uM l-1 | 37% | – |
| CCCCCCCOS(N)(=O)=O | – | – | 0% |
| NS(=O)(=O)Oc1ccc(I)cc1 | 560 uM l-1 | 66% | – |
| NS(=O)(=O)OCC(Cl)Cl | – | 30% | – |
| N#Cc1cccc(OS(N)(=O)=O)c1 | 191 uM l-1 | 84.3% | – |
| NS(=O)(=O)Oc1ccc(Cl)cc1 | 1585 uM l-1 | 37.6% | – |
| CCCCCCCCCOS(N)(=O)=O | – | – | 0% |
| NS(=O)(=O)Oc1ccc(Br)cc1 | 912 uM l-1 | 50.8% | – |
| NS(=O)(=O)OCCCl | – | 15% | – |
| NS(=O)(=O)OCC(Cl)(Cl)Cl | 750 uM l-1 | 60% | – |
| NS(=O)(=O)Oc1cccc(Cl)c1 | 537 uM l-1 | 62% | – |
| CCCCCCCCCCCCOS(C)(=O)=O | – | 17% | – |

The next lines start with the values.

| IC50 (Steryl-sulfatase) | inhibition [1] | inhibition [2] | SMILES |
| --- | --- | --- | --- |
| – | – | 0% | CCCCCCCCOS(N)(=O)=O |
| 330 uM l-1 | 82.5% | – | NS(=O)(=O)Oc1ccc([N+](=O)[O-])cc1 |
| – | 28% | – | CCCCCCCCCOS(C)(=O)=O |
| 257 uM l-1 | 75.1% | – | NS(=O)(=O)Oc1cccc(Br)c1 |
| 120 uM l-1 | 89.4% | – | NS(=O)(=O)Oc1cccc(I)c1 |
| 2089 uM l-1 | 39.5% | – | Cc1cccc(OS(N)(=O)=O)c1 |
| > 10000 uM l-1 | 27.4% | – | Cc1ccc(OS(N)(=O)=O)cc1 |
